Measurements collected from several papers.
Target: Cyclin-dependent kinase-like 3 (CDKL3, Homo sapiens, UniProt Q8IVW4)

Structure (SMILES) | test | conditions | remaining binding
FC(F)(F)Oc1cccc(-c2cnc3ccc(-c4ccncc4)nn23)c1 | cell-free assay, competition with immobilised ligand | 5 µM | 85%
Cc1cnn2ncc(-c3ccnc(N(C)C)n3)c2c1 | binding | 1 µM | 86%
O=C(c1ccc(Nc2ncc(Cl)c(-c3ccc(Cl)s3)n2)cc1)N1CCC(N2CCCC2)CC1 | binding, competition with immobilised ligand | 1 µM | 39%
CO[C@@H](C)c1c(Nc2ccc([C@H](N(C)C(=O)C3CCS(=O)(=O)CC3)C(F)(F)F)cc2)cnc2cc(Cl)nn12 | cell-free assay, competition with immobilised ligand | 1 µM | 73%
CN(CCCC(F)(F)F)c1nccc(-c2cnn3ncccc23)n1 | binding | 1 µM | 100%
O=C(NCCCN1CCOCC1)c1ccc(Nc2ncc(Cl)c(-c3ccc(Cl)s3)n2)cc1 | binding, competition with immobilised ligand | 1 µM | 86%
CNCc1ccccc1-c1csc([C@@H](C)Nc2nc(C)nc3cc(OC)c(OC)cc23)c1 | cell-free assay, competition with immobilised ligand | 1 µM | 99%
COc1cnc(Nc2cccc(S(N)(=O)=O)c2)nc1N1CCN(c2ccccc2)CC1 | binding, competition with immobilised ligand | 1 µM | 100%
N[C@@H]1CCN(c2nccc(-c3cnn4ncccc34)n2)C1 | binding | 1 µM | 80%
CN(c1ccnc(CNc2nc(Nc3ccc4c(c3)CC(=O)N4)ncc2C(F)(F)F)n1)S(C)(=O)=O | cell-free assay, competition with immobilised ligand | 1 µM | 78%
C=CC(=O)N1CCC(C(=O)NCC(=O)N2CCN(c3nc(-c4cnc(N)nc4C(F)F)nc(N4CCOCC4)n3)CC2)CC1 | binding, competition with immobilised ligand | 1 µM | 100%
C[C@@H]1CCN(c2nccc(-c3cnn4ncccc34)n2)C1 | binding | 1 µM | 93%
Cc1noc([C@H]2C[C@@H](c3ccc(C(F)(F)F)cc3)CN(C(=O)N3CCS(=O)(=O)C3)C2)n1 | binding, competition with immobilised ligand | 1 µM | 81%
O=C(c1ccc(Nc2nccc(-c3cc4ccccc4s3)n2)cc1)N1CCC(N2CCCC2)CC1 | binding, competition with immobilised ligand | 1 µM | 58%
CN(C)c1nccc(-c2cnc3ncccn23)n1 | binding | 1 µM | 100%
C[C@@H](c1ccc(-n2cnc3c(N)ncnc32)cc1)N1CCc2nn(C)c(Cc3ccccc3)c2C1=O | binding, competition with immobilised ligand | 0.1 µM | 95%
CS(=O)(=O)NCC[C@H](NC(=O)c1cncc2c1cnn2-c1ccc(F)cc1)c1ccnc(S(C)(=O)=O)c1 | binding, competition with immobilised ligand | 1 µM | 99%
Nc1ncc2c(n1)-c1c([nH]c3ccc(C#CC4CC4)cc13)CCCC2 | binding, competition with immobilised ligand | 1 µM | 83%
CC(C)CC(=O)N1CCc2nc(-c3ccc(Br)cc3)nc(N(C)Cc3ccccc3)c2C1 | cell-free assay, competition with immobilised ligand | 0.1 µM | 89%
O=C(NCC1CCOCC1)c1n[nH]cc1NC(=O)c1c(F)cccc1F | binding, competition with immobilised ligand | 1 µM | 100%
